From ChEMBL document CHEMBL1255400, “Fasting increases tobramycin oral absorption in mice” (Antimicrob Agents Chemother, 2010)

Columns and labels:
Type in all cases: ADME, organism-based
[1] = Cmax in 15 hrs fasted BALB/c mouse at 50 mg/kg, po; parameters: dose 50 mg/kg, route oral; conditions: in vivo
Summary of the method: (§1)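 Male BALB/c mice, 6-8 weeks (25-30 g), fed or food-deprived 15 h with water available; tobramycin in physiologic solution given by gavage (50 mg/kg), or 10 mg/kg iv (tail vein) or im (hind leg) in fed mice. Groups of 3 per time point; submandibular blood at 0-180 min; plasma tobramycin by homogeneous enzyme immunoassay; noncompartmental PK analysis.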

[2] = Half life in normally fed BALB/c mouse at 50 mg/kg, po; parameters: dose 50 mg/kg, route oral; conditions: in vivo; summary of the method: as §1
[3] = AUClast in normally fed BALB/c mouse at 10 mg/kg, iv; parameters: time 0 - last, dose 10 mg/kg, route intravenous; conditions: plasma; summary of the method: as §1
[4] = Half life in 15 hrs fasted BALB/c mouse at 50 mg/kg, po; parameters: dose 50 mg/kg, route oral; conditions: in vivo; summary of the method: as §1
[5] = AUC (0 to infinity) in normally fed BALB/c mouse at 10 mg/kg, im; parameters: time infinity, dose 10 mg/kg, route intramuscular; conditions: plasma; summary of the method: as §1
[6] = AUClast in 15 hrs fasted BALB/c mouse at 50 mg/kg, po; parameters: time 0 - last, dose 50 mg/kg, route oral; conditions: plasma; summary of the method: as §1
[7] = Cmax in normally fed BALB/c mouse at 10 mg/kg, im; parameters: dose 10 mg/kg, route intramuscular; conditions: in vivo; summary of the method: as §1
[8] = Tmax in normally fed BALB/c mouse at 10 mg/kg, im; parameters: dose 10 mg/kg, route intramuscular; conditions: in vivo; summary of the method: as §1
[9] = Cmax in normally fed BALB/c mouse at 10 mg/kg, iv; parameters: dose 10 mg/kg, route intravenous; conditions: in vivo; summary of the method: as §1
[10] = Cmax in normally fed BALB/c mouse at 50 mg/kg, po; parameters: dose 50 mg/kg, route oral; conditions: in vivo; summary of the method: as §1
[11] = Tmax in normally fed BALB/c mouse at 50 mg/kg, po; parameters: dose 50 mg/kg, route oral; conditions: in vivo; summary of the method: as §1
[12] = Oral bioavailability in normally fed BALB/c mouse at 50 mg/kg, po; conditions: in vivo; summary of the method: as §1
[13] = AUClast in normally fed BALB/c mouse at 10 mg/kg, im; parameters: time 0 - last, dose 10 mg/kg, route intramuscular; conditions: plasma; summary of the method: as §1
[14] = Oral bioavailability in 15 hrs fasted BALB/c mouse at 50 mg/kg, po; conditions: in vivo; summary of the method: as §1
[15] = AUC (0 to infinity) in normally fed BALB/c mouse at 50 mg/kg, po; parameters: time infinity, dose 50 mg/kg, route oral; conditions: plasma; summary of the method: as §1
[16] = Tmax in 15 hrs fasted BALB/c mouse at 50 mg/kg, po; parameters: dose 50 mg/kg, route oral; conditions: in vivo; summary of the method: as §1
[17] = AUClast in normally fed BALB/c mouse at 50 mg/kg, po; parameters: time 0 - last, dose 50 mg/kg, route oral; conditions: plasma; summary of the method: as §1
[18] = Tmax in normally fed BALB/c mouse at 10 mg/kg, iv; parameters: dose 10 mg/kg, route intravenous; conditions: in vivo; summary of the method: as §1
[19] = AUC (0 to infinity) in normally fed BALB/c mouse at 10 mg/kg, iv; parameters: time infinity, dose 10 mg/kg, route intravenous; conditions: plasma; summary of the method: as §1
[20] = Half life in normally fed BALB/c mouse at 10 mg/kg, im; parameters: dose 10 mg/kg, route intramuscular; conditions: in vivo; summary of the method: as §1
Mus musculus = assay: Oral bioavailability in normally fed BALB/c mouse at 10 mg/kg, iv; conditions: in vivo; summary of the method: as §1
[21] = Half life in normally fed BALB/c mouse at 10 mg/kg, iv; parameters: dose 10 mg/kg, route intravenous; conditions: in vivo; summary of the method: as §1
[22] = AUC (0 to infinity) in 15 hrs fasted BALB/c mouse at 50 mg/kg, po; parameters: time infinity, dose 50 mg/kg, route oral; conditions: plasma; summary of the method: as §1
[23] = Oral bioavailability in normally fed BALB/c mouse at 10 mg/kg, im; conditions: in vivo, intramuscular; summary of the method: as §1

In the case of `NC[C@H]1O[C@H](O[C@H]2[C@H](O)[C@@H](O[C@H]3O[C@H](CO)[C@@H](O)[C@H](N)[C@H]3O)[C@H](N)C[C@@H]2N)[C@H](N)C[C@@H]1O` [TOBRAMYCIN], the Cmax [1] is reported as 7800 ng/mL, the half-life [2] is reported as 41.6 min and the AUC(0-t) [3] is reported as 11400 ng·h/mL. For the same molecule, the half-life [4] was 22 min, the AUC(0-inf) [5] was 11100 ng·h/mL and the AUC(0-t) [6] was 7060 ng·h/mL. The Cmax [7] was 16500 ng/mL, the Tmax [8] was 15 min and the Cmax [9] was 35300 ng/mL. For the same molecule, the Cmax [10] was 330 ng/mL, the Tmax [11] was 15 min and the bioavailability [12] was 0.48%. It also gave an AUC(0-t) [13] of 11000 ng·h/mL, a bioavailability [14] of 12.4% and an AUC(0-inf) [15] of 316 ng·h/mL. It also gave a Tmax [16] of 15 min, an AUC(0-t) [17] of 274 ng·h/mL and a Tmax [18] of 5 min. The AUC(0-inf) [19] was 11500 ng·h/mL, the half-life [20] was 17.7 min and the F (Mus musculus) was 100%. The half-life [21] was 20.3 min, the AUC(0-inf) [22] was 7300 ng·h/mL and the bioavailability [23] was 96.5%.
